Data from ChEMBL document CHEMBL1140196, “Synthesis and biological activities of some new fluorinated coumarins and 1-aza coumarins” (Eur J Med Chem, 2008).
Active and inactive are the calls of the source.

What was measured:
[1] = tested on: Bacillus; assay: Antibacterial activity against […] at 25 ug/mL after 48 hrs by cup-plate method; type: functional; settings: for zone of inhibition at 25 µg/mL: read-out: IZ
[2] = tested on: Macrophomina phaseolina; assay: Antifungal activity against Rhizoctonia bataticola at 25 ug/mL after 48 hrs by cup-plate method; type: functional
[3] = tested on: Aspergillus niger; assay: Antifungal activity against Aspergillus niger at 50 ug/mL after 48 hrs by cup-plate method; type: functional
[4] = tested on: Bacillus; assay: Antibacterial activity against […] at 50 ug/mL after 48 hrs by cup-plate method; type: functional
[5] = tested on: Aspergillus niger; assay: Antifungal activity against Aspergillus niger at 25 ug/mL after 48 hrs by cup-plate method; type: functional; settings: for zone of inhibition at 25 µg/mL: read-out: IZ
[6] = tested on: Macrophomina phaseolina; assay: Antifungal activity against Rhizoctonia bataticola at 50 ug/mL after 48 hrs by cup-plate method; type: functional; settings: for zone of inhibition at 50 µg/mL: read-out: IZ
[7] = tested on: Escherichia coli; assay: Antibacterial activity against Escherichia coli at 100 ug/mL after 48 hrs by cup-plate method; type: functional
[8] = tested on: Aspergillus niger; assay: Antifungal activity against Aspergillus niger at 100 ug/mL after 48 hrs by cup-plate method; type: functional
[9] = tested on: Escherichia coli; assay: Antibacterial activity against Escherichia coli at 50 ug/mL after 48 hrs by cup-plate method; type: functional
[10] = tested on: Bacillus; assay: Antibacterial activity against […] at 100 ug/mL after 48 hrs by cup-plate method; type: functional
[11] = tested on: Macrophomina phaseolina; assay: Antifungal activity against Rhizoctonia bataticola at 100 ug/mL after 48 hrs by cup-plate method; type: functional
[12] = tested on: Escherichia coli; assay: Antibacterial activity against Escherichia coli at 25 ug/mL after 48 hrs by cup-plate method; type: functional; settings: for zone of inhibition at 25 µg/mL: read-out: IZ
[13] = tested on: Rattus norvegicus; assay: Antiinflammatory activity in Wistar rat assessed as inhibition of formalin-induced paw oedema volume at 100 mg/kg, po administered 30 mins before formalin challenge after 4 hrs relative to control; type: functional
Procedure, shortened: (§1)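 Oral dosing at 100 mg/kg as a 2% CMC suspension, 30 min before injecting 3.5% formalin into the paw. Groups of six Wistar rats of either sex. Paw volume read by mercury-displacement plethysmograph at 0 h (right after formalin) and at 1, 2, 3, 4 and 5 h. Percent inhibition versus plain 2% CMC controls; SEM reported.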

[14] = tested on: Rattus norvegicus; assay: Antiinflammatory activity in Wistar rat assessed as inhibition of formalin-induced paw oedema volume at 100 mg/kg, po administered 30 mins before formalin challenge after 2 hrs relative to control; type: functional; procedure, shortened: as §1
[15] = tested on: Rattus norvegicus; assay: Antiinflammatory activity in Wistar rat assessed as inhibition of formalin-induced paw oedema volume at 100 mg/kg, po administered 30 mins before formalin challenge after 1 hr relative to control; type: functional; procedure, shortened: as §1
[16] = tested on: Rattus norvegicus; assay: Antiinflammatory activity in Wistar rat assessed as inhibition of formalin-induced paw oedema volume at 100 mg/kg, po administered 30 mins before formalin challenge after 5 hrs relative to control; type: functional; procedure, shortened: as §1
[17] = tested on: Rattus norvegicus; assay: Gastrointestinal toxicity in Wistar rat assessed as ulcerogenic effect at 400 mg/kg, po administered twice at 2 hrs interval after 4 hrs; type: organism-based; design: dose 400 mg/kg, route oral; settings: in vivo
Procedure, shortened: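 Male Wistar rats fasted 36 h, then given 400 mg/kg orally twice, 2 h apart. Animals killed 4 h later and the stomach examined for lesions; ulcer index recorded.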

[18] = Acute toxicity in ip dosed albino mouse after 24 hrs; type: organism-based; settings: in vivo
Procedure, shortened: (§2)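 Groups of six albino mice (20–25 g), fasted overnight, dosed once orally or intraperitoneally at 100 to 1000 mg kg^-1 body weight. Observed for 24 h for mortality and signs of acute toxicity (altered motor activity, tremors, convulsion, sedation, lacrimation). LD50 cut-off set at the highest dose tested, 1000 mg kg^-1.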

[19] = Acute toxicity in po dosed albino mouse after 24 hrs; type: organism-based; settings: in vivo; procedure, shortened: as §2
[20] = tested on: Mus musculus; assay: Analgesic activity in albino mouse assessed as inhibition of acetic acid-induced writhing at 10 mg/kg, po; type: functional
Procedure, shortened: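 Acetic acid writhing test: 0.6% acetic acid at 0.1 ml/10 g given intraperitoneally to albino mice of both sexes (18–22 g). Compounds given orally at 10 mg/kg as a suspension in 5% carboxymethyl cellulose. Indomethacin 10 mg/kg was the reference under the same conditions.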

[21] = tested on: Rattus norvegicus; assay: Antiinflammatory activity in Wistar rat assessed as inhibition of formalin-induced paw oedema volume at 100 mg/kg, po administered 30 mins before formalin challenge after 3 hrs relative to control; type: functional; procedure, shortened: as §1

| SMILES | inhibition at 25 µg/mL [1] [%] | inhibition at 25 µg/mL [2] [%] | inhibition at 50 µg/mL [3] [%] | inhibition at 50 µg/mL [4] [%] | inhibition at 25 µg/mL [5] [%] | inhibition at 50 µg/mL [6] [%] | inhibition at 100 µg/mL [7] [%] | inhibition at 100 µg/mL [8] [%] | inhibition at 50 µg/mL [9] [%] | inhibition at 100 µg/mL [10] [%] | inhibition at 100 µg/mL [11] [%] | inhibition at 25 µg/mL [12] [%] | zone of inhibition at 25 µg/mL [12] [mm] | Activity [1] | zone of inhibition at 25 µg/mL [5] [mm] | zone of inhibition at 50 µg/mL [6] [mm] | Activity [12] | zone of inhibition at 25 µg/mL [1] [mm] | Activity [2] | Activity [5] | also measured |
| --- | --- | --- | --- | --- | --- | --- | --- | --- | --- | --- | --- | --- | --- | --- | --- | --- | --- | --- | --- | --- | --- |
| O=c1cc(CNc2ccc(F)cc2)c2cc(Cl)ccc2o1 | 64 | 68 | 73 | 83 | 64 | 76 | 95 | 90 | 64 | 99 | 91 | 51 | 92 | – | – | – | – | – | – | – | – |
| Cc1ccc2oc(=O)cc(COc3ccc(F)cc3)c2c1 | – | – | – | – | – | – | – | – | – | – | – | – | – | – | – | – | – | – | – | – | inhibition in vivo at 100 mg/kg [13]: 64%; inhibition in vivo at 100 mg/kg [14]: 36%; inhibition in vivo at 100 mg/kg [15]: 40%; inhibition in vivo at 100 mg/kg [16]: 76%; UI [17]: 57.29; LD50 at 24 h [18]: > 700 mg/kg; LD50 at 24 h [19]: > 1000 mg/kg; inhibition in vivo at 10 mg/kg [20]: 72.7%; inhibition in vivo at 100 mg/kg [21]: 48% |
| O=c1cc(CNc2ccc(F)cc2)c2ccccc2[nH]1 | – | 21 | 41 | 36 | 24 | 36 | 57 | 63 | 34 | 68 | 60 | – | – | inactive | 54 | 90 | inactive | – | – | – | – |
| Cc1ccc2c(COc3ccc(Cl)cc3)cc(=O)oc2c1 | 14 | – | 22 | 33 | – | 27 | 65 | 50 | 35 | 62 | 54 | 14 | 40 | – | – | 75 | – | 40 | inactive | inactive | – |
| Cc1ccc2c(CNc3ccc(Br)cc3)cc(=O)oc2c1 | 21 | – | 23 | 37 | – | 35 | 64 | 55 | 35 | 63 | 59 | 13 | 38 | – | – | 90 | – | 50 | inactive | inactive | – |
| O=c1cc(COc2ccc(Cl)cc2)c2cc(Cl)ccc2[nH]1 | – | – | 25 | 31 | – | 33 | 50 | 53 | 30 | 60 | 55 | – | – | inactive | – | 84 | inactive | – | inactive | inactive | – |
| CCn1cc(C(=O)O)c(=O)c2cc(F)c(N3CCNCC3)cc21 [NORFLOXACIN] | 100 | 100 | 100 | 100 | 100 | 100 | 100 | 100 | 100 | 100 | 100 | 100 | – | – | – | – | – | – | – | – | – |
| O=c1cc(COc2ccc(Br)cc2)c2ccc(Cl)cc2[nH]1 | – | – | 35 | 26 | 18 | 31 | 50 | 60 | 30 | 60 | 54 | – | – | inactive | 46 | 80 | inactive | – | inactive | – | – |
| Cc1ccc2c(COc3ccc(F)cc3)cc(=O)oc2c1 | 21 | – | 21 | 37 | – | 30 | 62 | 52 | 37 | 64 | 53 | 17 | 44 | – | – | 80 | – | 50 | inactive | inactive | – |
| O=c1cc(COc2ccc(Cl)cc2)c2ccc(Cl)cc2[nH]1 | – | – | 21 | 25 | – | 35 | 48 | 50 | 27 | 56 | 51 | – | – | inactive | – | 78 | inactive | – | inactive | inactive | – |
| Cc1ccc2c(COc3ccc(Br)cc3)cc(=O)oc2c1 | 20 | – | 22 | 37 | – | 32 | 66 | 52 | 37 | 63 | 57 | 20 | 48 | – | – | 84 | – | 48 | inactive | inactive | – |
| CN(C)C=O [DIMETHYLFORMAMIDE] | – | – | – | – | – | – | – | – | – | – | – | – | 20 | – | 20 | 20 | – | 20 | – | – | zone of inhibition at 100 µg/mL ([7]; read-out: IZ): 20 mm; zone of inhibition at 100 µg/mL ([8]; read-out: IZ): 20 mm; zone of inhibition at 100 µg/mL ([10]; read-out: IZ): 20 mm; zone of inhibition at 100 µg/mL ([11]; read-out: IZ): 20 mm |
| COC1=CC(=O)C[C@@H](C)[C@]12Oc1c(Cl)c(OC)cc(OC)c1C2=O [GRISEOFULVIN] | 100 | 100 | 100 | 100 | 100 | 100 | 100 | 100 | 100 | 100 | 100 | 100 | – | – | – | – | – | – | – | – | – |
| Cc1ccc2c(CNc3ccc(Cl)cc3)cc(=O)oc2c1 | 17 | – | 21 | 34 | – | 32 | 62 | 52 | 36 | 60 | 54 | 17 | 44 | – | – | 84 | – | 44 | inactive | inactive | – |
| Cc1cccc2c(COc3ccc(F)cc3)cc(=O)[nH]c12 | – | 21 | 36 | 31 | 22 | 36 | 57 | 60 | 33 | 62 | 58 | – | – | inactive | 52 | 90 | inactive | – | – | – | – |
| O=c1cc(COc2ccc(Br)cc2)c2cc(Cl)ccc2[nH]1 | – | – | 36 | 25 | 21 | 32 | 50 | 62 | 30 | 58 | 55 | – | – | inactive | 50 | 82 | inactive | – | inactive | – | – |
